Assay results taken from ChEMBL document CHEMBL3286113, “New potent antibacterial oxazolidinone (MRX-I) with an improved class safety profile” (J Med Chem, 2014).
≈ marks a conversion by molar mass, not a printed value.

What was measured:
[1] = test system: Rattus norvegicus; test: Toxicity in female rat assessed as effect on reticulocyte count at 100 mg/kg/day, po bid administered for 4 weeks (reference value: 1.48%); type: organism-based; set-up: route oral; details: in vivo, 672 h
[2] = Half life in female rat at 5 mg/kg, iv; type: ADME, organism-based; set-up: dose 5 mg/kg, route intravenous; details: in vivo
[3] = Tmax in fasted human at 300 mg, po administered as single dose; type: ADME, organism-based; details: in vivo
Outline: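 Randomized single-dose, three-period Latin-square crossover in 12 healthy volunteers (six per gender), fasting. Single oral doses of 300, 600 and 900 mg were separated by a 1-week washout. PK parameters were derived by noncompartmental analysis.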

[4] = test system: Streptococcus pneumoniae; test: Bactericidal activity against penicillin-resistant Streptococcus pneumoniae; type: functional
[5] = Tmax in human at 600 mg, po administered as single dose with meal measured on day 1; type: ADME, organism-based; details: in vivo
Outline: (§1)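 Randomized, double-blind, placebo-controlled multiple-dose study in 32 healthy subjects, half male and half female. Dosing was 600 or 800 mg orally with a meal, 28 doses over 15 days. A single dose was given on days 1 and 15 for full PK, with Q12h (BID) dosing on days 2−14.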

[6] = test system: Rattus norvegicus; test: Toxicity in female rat assessed as effect on RBC count at 200 to 300 mg/kg/day, po bid administered for 4 weeks (reference value: 7.28 x 10^12/L); type: organism-based; set-up: route oral; details: in vivo, 672 h
[7] = test system: Homo sapiens; test: Toxicity in human assessed as change in reticulocyte count at 600 to 800 mg, po administered as single dose with meal on day 1 and day 15 followed by bid with meal on day 2 to day 14 measured during compound treatment; type: organism-based; details: in vivo
[8] = Cmax in fasted human at 600 mg, po administered as single dose; type: ADME, organism-based; set-up: dose 600 mg, route oral; details: in vivo
Outline: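 Healthy volunteers (12; six of each sex) in a three-period Latin-square crossover. Each received single oral doses of 300, 600 and 900 mg under fasting conditions, with a 1-week washout between doses. Parameters from a noncompartmental model.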

[9] = test system: Mus musculus; test: Dose normalized Cmax in po dosed mouse; type: ADME, organism-based; details: in vivo
[10] = test system: Streptococcus agalactiae; test: Antibacterial activity against Streptococcus agalactiae; type: functional
[11] = test system: Homo sapiens; test: Toxicity in human assessed as change in platelet count at 600 to 800 mg, po administered as single dose with meal on day 1 and day 15 followed by bid with meal on day 2 to day 14 measured during compound treatment; type: organism-based; details: in vivo
[12] = test system: Staphylococcus aureus; test: Antibacterial activity against methicillin-resistant Staphylococcus aureus isolate 0612; type: functional
[13] = test system: Rattus norvegicus; test: Toxicity in female rat assessed as effect on mean corpuscular hemoglobin level at 100 mg/kg/day, po bid administered for 4 weeks (reference value: 19.5 pg); type: organism-based; set-up: route oral; details: in vivo, 672 h
[14] = Oral bioavailability in dog; type: ADME, organism-based, Canis lupus familiaris; details: in vivo
[15] = Cmax in male rat at 45 mg/kg, po; type: ADME, organism-based; set-up: dose 45 mg/kg, route oral; details: in vivo
[16] = Clastogenicity in CHL cells assessed as induction of structural chromosomal aberration at 25 to 200 ug/mL measured over 24 hrs in presence of metabolic activation; type: toxicity, cell-based, Cricetulus griseus; details: chinese hamster
Outline: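 Chinese hamster lung cells scored for structural chromosome aberrations with or without metabolic activation. Exposure was 50–400 μg/mL over 6 h, or 25–200 μg/mL over 24 h.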

[17] = test system: Homo sapiens; test: Toxicity in human at 600 to 800 mg, po administered as single dose with meal on day 1 and day 15 followed by bid with meal on day 2 to day 14 measured during compound treatment; type: organism-based; details: in vivo
[18] = test system: Staphylococcus aureus; test: Antibacterial activity against methicillin-sensitive Staphylococcus aureus ATCC 29213 in po dosed mouse thigh infection model; type: functional, organism-based; details: Thigh muscle
Outline: (§2)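 Mouse thigh infection with S. aureus ATCC29213 (MSSA), 10 animals per dosing group. Oral doses were 5, 10, 20, 40 and 80 mg/kg. The read-out was log CFU per thigh after treatment, and the reduction (ΔLogCFU/thigh) was reported.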

[19] = Cmax in female rat at 45 mg/kg, po; type: ADME, organism-based; set-up: dose 45 mg/kg, route oral; details: in vivo
[20] = test system: Staphylococcus aureus; test: Antibacterial activity against methicillin-sensitive Staphylococcus aureus ATCC 29213 in mouse thigh infection model assessed as reduction of log10 CFU per thigh at 80 mg/kg, po; type: functional; outline: as §2
[21] = test system: Staphylococcus aureus; test: Antibacterial activity against Staphylococcus aureus measured after 3 serial passages; type: functional
[22] = test system: Streptococcus pneumoniae; test: Antibacterial activity against penicillin-resistant Streptococcus pneumoniae isolate 0613 in po dosed mouse systemic infection model; type: functional; details: isolate 0613, po
[23] = test system: Rattus norvegicus; test: Toxicity in female rat assessed as effect on hematocrit level at 100 mg/kg/day, po bid administered for 4 weeks (reference value: 39.08%); type: organism-based; set-up: route oral; details: in vivo, 672 h
[24] = test system: Staphylococcus haemolyticus; test: Antibacterial activity against Staphylococcus haemolyticus; type: functional
[25] = test system: Rattus norvegicus; test: Toxicity in female rat assessed as effect on mean corpuscular hemoglobin level at 200 to 300 mg/kg/day, po bid administered for 4 weeks (reference value: 19.5 pg); type: organism-based; set-up: route oral; details: in vivo, 672 h
[26] = Half life in female rat at 45 mg/kg, po; type: ADME, organism-based; set-up: dose 45 mg/kg, route oral; details: in vivo
[27] = Cmax in female rat at 15 mg/kg, po; type: ADME, organism-based; set-up: dose 15 mg/kg, route oral; details: in vivo
[28] = test system: Staphylococcus aureus; test: Antibacterial activity against Staphylococcus aureus assessed as time required for growth inhibition; type: functional
[29] = Tmax in human at 800 mg, po administered as single dose with meal measured on day 15; type: ADME, organism-based; details: in vivo; outline: as §1
[30] = Tmax in human at 900 mg, po administered as single dose at 30 mins post fat meal; type: ADME, organism-based; details: in vivo
Outline: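 Crossover study in 12 healthy subjects (six per gender). A single oral 900 mg dose was given either fasting or 30 min after a fat-containing meal. Tmax was taken from plasma PK.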

[31] = test system: Enterococcus faecalis; test: Antibacterial activity against vancomycin-sensitive/high-level gentamycin-resistant Enterococcus faecalis isolate HH22; type: functional; details: EnGen0297
[32] = AUC (0 to t) in male rat at 5 mg/kg, po; type: ADME, organism-based; set-up: dose 5 mg/kg, route oral; details: plasma
Outline: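 Rat PK by gender, with single oral doses of 5, 15 and 45 mg/kg and an iv dose of 5 mg/kg. Tmax, Cmax, T1/2 and AUC0−t were reported per gender.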

[33] = test system: Staphylococcus aureus; test: Antibacterial activity against methicillin-sensitive Staphylococcus aureus ATCC 29213 in po dosed mouse systemic infection model; type: functional; details: ATCC 29213, po
[34] = target: Cytochrome P450 2D6 (Homo sapiens, UniProt P10635); test: Inhibition of CYP2D6 (unknown origin) at 1 to 200 uM; type: ADME
Chain of Cytochrome P450 2D6 (P10635 whole entry): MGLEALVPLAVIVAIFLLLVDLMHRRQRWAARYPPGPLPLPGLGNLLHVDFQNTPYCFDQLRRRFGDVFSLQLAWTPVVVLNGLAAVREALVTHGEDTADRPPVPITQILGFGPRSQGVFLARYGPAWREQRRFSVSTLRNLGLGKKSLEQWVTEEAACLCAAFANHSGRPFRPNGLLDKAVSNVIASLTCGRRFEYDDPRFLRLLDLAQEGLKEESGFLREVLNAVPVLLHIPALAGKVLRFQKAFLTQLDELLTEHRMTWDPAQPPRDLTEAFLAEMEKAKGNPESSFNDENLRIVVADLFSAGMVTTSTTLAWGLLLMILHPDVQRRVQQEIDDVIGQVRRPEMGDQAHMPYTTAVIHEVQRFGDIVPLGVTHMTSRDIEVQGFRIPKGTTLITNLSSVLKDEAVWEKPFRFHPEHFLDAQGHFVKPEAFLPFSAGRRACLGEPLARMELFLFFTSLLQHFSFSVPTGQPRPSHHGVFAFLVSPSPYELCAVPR

[35] = test system: Rattus norvegicus; test: Toxicity in female rat assessed as effect on platelet count at 100 mg/kg/day, po bid administered for 4 weeks (reference value: 654.6 x 10^9/L); type: organism-based; set-up: route oral; details: in vivo, 672 h
[36] = test system: Enterococcus faecium; test: Bacteriostatic activity against vancomycin-sensitive Enterococcus faecium; type: functional
[37] = test system: Rattus norvegicus; test: Drug uptake in rat at 20 to 300 mg/kg/day, po bid administered for 4 weeks measured after day 28; type: ADME, organism-based; set-up: route oral; details: in vivo, 672 h
Outline: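 Rats, 10 per sex per group, dosed orally twice daily at 20, 100 and 200 mg/kg/day for 4 weeks, then a 4-week recovery. The top dose was raised to 300 mg/kg/day on day 15. Toxicokinetic blood samples were drawn on days 1, 14 and 28.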

O=C1C=CN(c2c(F)cc(N3C[C@H](CNc4ccon4)OC3=O)c(F)c2F)CC1 [CONTEZOLID]
Activity [1]: 1.46%
half-life [2]: 1.51 h
Tmax [3]: 1.25 h
MIC50 [4]: 0.5 µg/mL (≈ 1.22 µM)
MIC90 [4]: 0.5 µg/mL (≈ 1.22 µM)
Tmax [5]: 0.65 h
Activity [6]: 5.77 ×10¹² /L
Activity [7]: Non-toxic
Cmax [8]: 12200 ng/mL
Cmax/dose [9]: 524 ng/mL/(mg/kg)
MIC50 [10]: 1 µg/mL (≈ 2.45 µM)
MIC90 [10]: 1 µg/mL (≈ 2.45 µM)
Activity [11]: Non-toxic
MIC [12]: 2 µg/mL (≈ 4.9 µM)
Activity [13]: 20.28 pg
bioavailability [14]: 37%
Cmax [15]: 27800 ng/mL
Activity [16]: Non-toxic
Activity [17]: Non-toxic
Activity [18]: Dose-dependent effect
Cmax [19]: 50000 ng/mL
deltalog10CFU [20]: 3.73
MIC [21]: 2 µg/mL (≈ 4.9 µM)
ED50 [22]: 10.5 mg/kg
Activity [23]: 36.48%
MIC50 [24]: 0.5 µg/mL (≈ 1.22 µM)
MIC90 [24]: 0.5 µg/mL (≈ 1.22 µM)
Activity [25]: 20.48 pg
half-life [26]: 1.87 h
Cmax [27]: 17200 ng/mL
Time [28]: 1.6 h
Tmax [29]: 0.57 h
Tmax [30]: 1.63 h
MIC [31]: 2 µg/mL (≈ 4.9 µM)
AUC(0-t) [32]: 10200 ng·h/mL
ED50 [33]: 8 mg/kg
inhibition (INH) [34]: Not Active
Activity [35]: 636.2 ×10⁹ /L
MIC50 [36]: 1 µg/mL (≈ 2.45 µM)
MIC90 [36]: 1 µg/mL (≈ 2.45 µM)
Drug uptake [37]: Not Active
